# Calls of active or inactive are those of the source. The rule behind the calls is not given here.
# Assays:
# [1] = Cytotoxicity against mouse HT22 cells assessed as cell viability at 10 uM after 18 hrs by MTT assay; assay type: cell-based, HT-22; conditions: read-out: Activity
# Outline: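 HT-22 mouse hippocampal cells grown in DMEM with 10% FBS at 37 °C, 5% CO2. Cells seeded at 5000/well the day before and exposed to compound at 10 µM for 18 h at 37 °C. MTT added for 3 h, formazan dissolved in DMSO, absorbance read at 570 nm. Viability expressed relative to vehicle control (100%).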
# Mus musculus [2] = organism: Mus musculus; conditions: ICR, 25 mg/kg
# Mus musculus [3] = assay: Antialzheimer activity in human amyloid beta (3 to 40) induced acute ICR mouse Alzheimer's disease mouse model assessed as inhibition of amyloid beta (N3pE to 40) formation in brain at 10 mM, icv by sandwich ELISA; assay type: functional
# Outline: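 Acute model: male ICR mice, 5 weeks old (25 g, n = 4), anaesthetized and given 5 µg human Aβ3-40 in 5 µL PBS by stereotaxic injection into deep cortex/hippocampus (AP -2.0, ML 1.2, DV 1.0 mm from bregma). Inhibitor given by the same intracerebral route or i.p. Brain extracts taken next day; Aβ N3pE-40 quantified by sandwich ELISA. Percent inhibition is relative to vehicle; one-way ANOVA with Bonferroni.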
# Mus musculus [4] = organism: Mus musculus; assay: animal or person; conditions: ICR, ip, read-out: INH
# [5] = biological target: Glutaminyl-peptide cyclotransferase (Mus musculus, UniProt Q9CYK2); assay: Inhibition of mouse glutaminyl cyclase assessed as reduction in conversion of H-Gln-AMC hydrobromide to pGlu-AMC preincubated with substrate for 10 mins followed by enzyme addition by pGAPase coupled fluorometry
# Sequence of Glutaminyl-peptide cyclotransferase (Q9CYK2 whole entry): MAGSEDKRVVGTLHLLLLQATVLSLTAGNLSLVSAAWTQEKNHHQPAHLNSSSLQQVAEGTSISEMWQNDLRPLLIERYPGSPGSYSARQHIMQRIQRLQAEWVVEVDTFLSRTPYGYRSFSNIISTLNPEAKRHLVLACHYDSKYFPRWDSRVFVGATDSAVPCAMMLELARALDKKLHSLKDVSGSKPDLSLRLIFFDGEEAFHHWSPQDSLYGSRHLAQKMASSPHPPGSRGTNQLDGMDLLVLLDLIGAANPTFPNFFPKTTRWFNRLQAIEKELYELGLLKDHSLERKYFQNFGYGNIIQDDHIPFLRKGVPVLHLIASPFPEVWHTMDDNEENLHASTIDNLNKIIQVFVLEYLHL
# Mus musculus [6] = assay: Cognition enhancement activity in 5XFAD Alzheimer's disease mouse model assessed as increase in duration of time spent in target quadrant administered intraperitoneally starting from 19 to 34 weeks of age by Morris water maze test; assay type: functional
# Outline: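 Male 5XFAD mice (n = 6 vehicle, n = 6 treated) received the compound i.p. from 19 weeks of age for 3 months, housed singly on a 12:12 h light cycle. Morris water maze: four hidden-platform training trials per day for 5 days, scoring escape latency. Probe trial 24 h later with the platform removed, scoring time in the target quadrant.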
# [7] = Stability in mouse liver microsomes assessed as compound remaining after 30 mins; assay type: ADME, microsome; conditions: read-out: Stability
# Mus musculus [8] = assay: Toxicity in APP/PS1 transgenic Alzheimer's disease mouse model administered via icv for 3 weeks; conditions: in vivo, icv_or_intrathecal, 504 h
SMILES,"viability at 18 h, 10 µM [1] [%]",inhibition (Mus musculus [2]),inhibition (INH) (Mus musculus [3]) [%],inhibition in vivo at 25 mg/kg (Mus musculus [4]) [%],IC50 [5] [nM],Activity (Mus musculus [6]),remaining at 0.5 h [7] [%],Activity (Mus musculus [8])
COc1cc(NC(=S)NCCCn2cncc2C)ccc1OCCCN,100,inactive,64.6,,,,,
COc1cc(NC(=S)NCCCn2cncc2C)ccc1OCCC1CCN(C)CC1,100,,18.7,,,,,
COc1cc(NC(=S)NCCCn2cncc2C)ccc1OCCN1CCNCC1,100,,77.2,3.6,,,,
COc1ccc(NC(=S)NCCCn2cncc2C)cc1OC,100,inactive,41.6,,21.5,,,
COc1cc(NC(=S)NCCCn2cncc2C)ccc1OCCCCN(C)C,100,,35.7,,,,,
COc1cc(NC(=S)NCCCn2cncc2C)ccc1OCCCCN1CCNCC1,100,,29.2,,,,,
COc1cc(NC(=S)NCCCn2cncc2C)ccc1OCCc1ccnc(N)c1,100,,38,,,,,
COc1cc(NC(=S)NCCCn2cncc2C)ccc1OCCCCNc1ncccn1,100,,27.3,,,,,
COc1cc(NC(=S)NCCCn2cncc2C)ccc1OCCCCc1ccnc(N)c1,100,,66.1,54.7,12.6,Active,50,Non-Toxic

# Source: ChEMBL document CHEMBL4007443, “Discovery of Potent Human Glutaminyl Cyclase Inhibitors as Anti-Alzheimer's Agents Based on Rational Design” (J Med Chem, 2017)
